Measured values collected from several papers.
Target: Maternal embryonic leucine zipper kinase (MELK, Homo sapiens, UniProt Q14680)

| SMILES | observed | action | technique | tested at | quantity | value |
| --- | --- | --- | --- | --- | --- | --- |
| COc1cc(Nc2ncc(F)c(Nc3ccc4c(n3)NC(=O)C(C)(C)O4)n2)cc(OC)c1OC | binding | – | competition with immobilised ligand | 10 µM | inhibition | 71% |
| CC(C)(C)c1cc(C=C(C#N)C#N)cc(Br)c1O | enzyme activity | inhibitor | – | 0.5 µM | remaining activity | 91.6% |
| Cc1nn(C)cc1-c1nc2c(N3CCN(Cc4ccc(Cl)cc4)CC3)c(Cl)cnc2[nH]1 | binding | – | competition with immobilised ligand | 1 µM | remaining binding | 100% |
| N#CC1(c2ccccn2)CCN(Cc2cc(C(=O)O)c(=O)n3ccccc23)CC1 | cell-free assay | – | competition with immobilised ligand | 1 µM | remaining binding | 55% |
| COc1ncccc1-c1cnn2ccc(N3CCN(C(=O)OC(C)C)CC3)nc12 | binding | – | competition with immobilised ligand | 1 µM | remaining binding | 97% |
| Cn1cc(-c2cc(F)cc(N3CCn4c(cc5c4CCCC5)C3=O)c2CO)cc(Nc2ccc(N3CCN(C4COC4)CC3)cn2)c1=O | enzyme activity | inhibitor | – | 0.1 µM | inhibition | 16% |
| Cn1cncc1[C@@](O)(COc1ccc(C#N)cc1-c1ccc(OC(F)(F)F)cc1)c1ccc(C#N)cc1 | cell-free assay | – | competition with immobilised ligand | 1 µM | remaining binding | 79% |
| Cn1cc(-c2cccc(N3CCc4c(sc5c4CC(C)(C)C5)C3=O)c2CO)cc(Nc2ccncn2)c1=O | enzyme activity | inhibitor | – | 1 µM | inhibition | 5% |
| O=c1[nH]c2ccccc2n1C1CCN(Cc2ccc(-c3[nH]c4cc5ncnc5cc4nc3-c3ccccc3)cc2)CC1 | cell-free assay | – | – | 0.5 µM | remaining signal | 110% |
